Experimental data from different studies.
Converted amounts (≈) assume the structure as drawn.
Effect on: microbial growth

Structure (SMILES)	organism	test	test system	setting	MIC
c1ccc(CCOC2CCCc3c2[nH]c2ccccc32)cc1 (centres unmarked)	Micrococcus luteus	broth dilution	DSM1790	–	128 µg/mL (≈ 439 µM)
COc1ccc(-c2nc3ccc(C)cc3[nH]2)cc1OC	Staphylococcus aureus	broth dilution	ATCC43300 MRSA	drug-resistant strain	256 µg/mL (≈ 954 µM)
CN[C@H](CC(C)C)C(=O)N[C@H]1C(=O)N[C@@H](CC(N)=O)C(=O)N[C@H]2C(=O)N[C@H]3C(=O)N[C@H](C(=O)N[C@H](C(=O)O)c4cc(O)cc(O)c4-c4cc3ccc4O)[C@H](O)c3ccc(c(Cl)c3)Oc3cc2cc(c3O[C@@H]2O[C@H](CO)[C@@H](O)[C@H](O)[C@H]2O[C@H]2C[C@](C)(N)[C@H](O)[C@H](C)O2)Oc2ccc(cc2Cl)[C@H]1O	Lactobacillus acidophilus	agar dilution	–	48 h	2 µg/mL (≈ 1.38 µM)
COC(=O)c1cc(-c2cccc(NC(=S)NC3CCCCC3)c2)on1	Escherichia coli	broth dilution	ATCC25922	–	> 64 µg/mL
Cc1ccc2[nH]c3c(c2c1)CCCC3NCCc1ccc(O)cc1 (centres unmarked)	Micrococcus luteus	broth dilution	DSM1790	–	8 µg/mL (≈ 25 µM)
COC(=O)c1cc(-c2cccc(NC(=O)Nc3cccc(Br)c3)c2)on1	Escherichia coli	broth dilution	ATCC25922	–	> 64 µg/mL
CC1(C)CC[C@]2(C(=O)O)CC[C@]3(C)C(=CC[C@@H]4[C@@]5(C)CC[C@H](O)C(C)(C)[C@@H]5CC[C@]43C)[C@@H]2C1	Staphylococcus aureus	–	ATCC29213	–	128 µg/mL (≈ 280 µM)
Clc1ccc(-c2nc3ccccc3[nH]2)cc1Cl	Staphylococcus aureus	broth dilution	ATCC43300 MRSA	drug-resistant strain	64 µg/mL (≈ 243 µM)
CC(C)[C@H](N)C(=O)OCCCCCn1cnc2nc(NCc3ccc(Cl)c(Cl)c3)[nH]c(=O)c21	Lactobacillus acidophilus	agar dilution	–	48 h	8 µg/mL (≈ 16.1 µM)
COC(=O)c1cc(-c2cccc(NC(=O)Nc3cccc(Cl)c3Cl)c2)on1	Escherichia coli	broth dilution	ATCC25922	–	> 64 µg/mL
Cc1ccc2nc(-c3ccc4c(c3)OCO4)[nH]c2c1	Staphylococcus aureus	broth dilution	ATCC43300 MRSA	drug-resistant strain	512 µg/mL (≈ 2030 µM)
